Measured values published in ChEMBL document CHEMBL5532695, “4-Trifluoromethyl bithiazoles as broad-spectrum antimicrobial agents for virus-related bacterial infections or co-infections” (RSC Med Chem, 2024).

System: Zika virus
Assay: not given
Conditions: vero e6; call rule not given here

For `O=C(O)c1cc(Nc2nc(-c3sc(NC(=O)c4ccccc4)nc3C(F)(F)F)cs2)cc(C(=O)O)c1`, which IC50 is on record?
Its IC50 is “Not Active”.

For `CC(C)(C)C(=O)Nc1nc(C(F)(F)F)c(-c2csc(Nc3cc(C(=O)O)cc(C(=O)O)c3)n2)s1`, which IC50 is on record?
The IC50 was “Not Active”.

System: enterovirus D68
Assay: microbe, parasite or virus in culture
Conditions: Enterovirus D, HeLa, 48 h

With `CC(C)(C)C(=O)Nc1nc(C(F)(F)F)c(-c2csc(Nc3cc(C(=O)O)cc(C(=O)O)c3)n2)s1` as the molecule, how does the IC50 read?
The IC50 was 12.3 µM.

Target: Phosphatidylinositol 4-kinase beta (Homo sapiens, UniProt Q9UBF8)
Assay: Inhibition of recombinant full length his tagged PI4KB (unknown origin) incubated for 10 mins in presence of ATP by ADP-glo kinase assay
Conditions: not given

Sequence of Phosphatidylinositol 4-kinase beta (Q9UBF8 whole entry): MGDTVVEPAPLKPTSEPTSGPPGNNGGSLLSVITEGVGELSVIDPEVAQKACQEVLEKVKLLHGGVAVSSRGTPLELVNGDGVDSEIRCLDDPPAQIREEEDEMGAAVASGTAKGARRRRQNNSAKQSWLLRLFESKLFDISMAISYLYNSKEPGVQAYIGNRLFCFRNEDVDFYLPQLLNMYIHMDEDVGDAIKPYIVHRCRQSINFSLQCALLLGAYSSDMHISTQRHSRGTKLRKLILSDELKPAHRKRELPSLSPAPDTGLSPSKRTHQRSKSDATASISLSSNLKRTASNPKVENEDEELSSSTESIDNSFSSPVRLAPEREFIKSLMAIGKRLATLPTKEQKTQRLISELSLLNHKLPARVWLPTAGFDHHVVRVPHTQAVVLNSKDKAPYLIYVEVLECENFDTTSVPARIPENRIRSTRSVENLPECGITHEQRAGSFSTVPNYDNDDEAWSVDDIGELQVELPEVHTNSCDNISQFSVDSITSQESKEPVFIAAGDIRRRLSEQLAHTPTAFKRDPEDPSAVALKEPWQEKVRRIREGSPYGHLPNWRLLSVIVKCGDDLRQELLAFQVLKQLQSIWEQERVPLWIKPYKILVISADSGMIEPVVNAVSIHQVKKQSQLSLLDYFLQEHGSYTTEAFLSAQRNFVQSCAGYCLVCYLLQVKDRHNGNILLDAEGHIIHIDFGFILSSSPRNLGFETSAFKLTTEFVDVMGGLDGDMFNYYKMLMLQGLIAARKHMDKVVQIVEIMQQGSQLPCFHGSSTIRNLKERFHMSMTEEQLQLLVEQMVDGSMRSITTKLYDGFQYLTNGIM

Which IC50 does the source give for `O=C(O)c1cc(Nc2nc(-c3sc(NC(=O)c4ccccc4)nc3C(F)(F)F)cs2)cc(C(=O)O)c1` here?
Its IC50 is “Not Active”.

Which IC50 does the source give for `CC(C)(C)C(=O)Nc1nc(C(F)(F)F)c(-c2csc(Nc3cc(C(=O)O)cc(C(=O)O)c3)n2)s1` here?
The IC50 was “Not Active”.

System: Bacillus subtilis
Assay: Antibacterial activity against Bacillus subtilis ATCC 6633 assessed as reduction in microbial growth measured after 18 hrs by CLSI based broth microdilution method
Type: functional
Conditions: not given
In short: (§1)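 MIC by CLSI broth microdilution in Mueller–Hinton medium, triplicate. Inoculum 5 × 10^4 CFU per well. Compounds taken up in DMSO (50 mg mL−1 stock) and diluted in medium. Read after 18 h at 35 ± 2 °C.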

With `O=C(O)c1cc(Nc2nc(-c3sc(NC(=O)c4ccccc4)nc3C(F)(F)F)cs2)cc(C(=O)O)c1` as the molecule, how does the MIC read?
The MIC was over 32 µg/mL.

With `CC(C)(C)C(=O)Nc1nc(C(F)(F)F)c(-c2csc(Nc3cc(C(=O)O)cc(C(=O)O)c3)n2)s1` as the molecule, how does the MIC read?
The MIC was over 32 µg/mL.

System: Enterococcus faecalis
Assay: Antibacterial activity against Enterococcus faecalis ATCC 29212 assessed as reduction in microbial growth measured after 18 hrs by CLSI based broth microdilution method
Type: functional
Conditions: not given
In short: as §1

Which MIC does the source give for `O=C(O)c1cc(Nc2nc(-c3sc(NC(=O)c4ccccc4)nc3C(F)(F)F)cs2)cc(C(=O)O)c1` here?
Its MIC is over 32 µg/mL.

For `CC(C)(C)C(=O)Nc1nc(C(F)(F)F)c(-c2csc(Nc3cc(C(=O)O)cc(C(=O)O)c3)n2)s1`, which MIC is on record?
The MIC was over 32 µg/mL.

System: Escherichia coli
Assay: Synergistic antibacterial activity against Escherichia coli CCUGT incubated for 18 to 24 hrs in presence of colistin by broth microdilution method
Type: functional
Conditions: time 18-24 hrs

Which MAC does the source give for `O=C(O)c1cc(Nc2nc(-c3sc(NC(=O)c4ccccc4)nc3C(F)(F)F)cs2)cc(C(=O)O)c1` here?
Its MAC is over 64 µg/mL.

Which MAC does the source give for `CC(C)(C)C(=O)Nc1nc(C(F)(F)F)c(-c2csc(Nc3cc(C(=O)O)cc(C(=O)O)c3)n2)s1` here?
Its MAC is over 64 µg/mL.

System: not listed separately
Assay: Cytotoxicity against african green monkey Vero E6 cells assessed as reduction in cell viability by MTT assay
Type: toxicity, cell-based
Conditions: chlorocebus sabaeus, Vero E6 cells (Vero C1008)
In short: (§2)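 MTT viability on HeLa or VeroE6 cells, run in parallel with the antiviral assays. CC50 from variable-slope sigmoidal dose–response regression.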

With `O=C(O)c1cc(Nc2nc(-c3sc(NC(=O)c4ccccc4)nc3C(F)(F)F)cs2)cc(C(=O)O)c1` as the molecule, how does the CC50 read?
The CC50 was over 50 µM.

With `CC(C)(C)C(=O)Nc1nc(C(F)(F)F)c(-c2csc(Nc3cc(C(=O)O)cc(C(=O)O)c3)n2)s1` as the molecule, how does the CC50 read?
Its CC50 is over 50 µM.

System: Klebsiella pneumoniae
Assay: Synergistic antibacterial activity against Klebsiella pneumoniae ATCC 13833 incubated for 18 to 24 hrs in presence of colistin by broth microdilution method
Type: functional
Conditions: time 18-24 hrs

Which MAC does the source give for `O=C(O)c1cc(Nc2nc(-c3sc(NC(=O)c4ccccc4)nc3C(F)(F)F)cs2)cc(C(=O)O)c1` here?
Its MAC is over 64 µg/mL.

Which MAC does the source give for `CC(C)(C)C(=O)Nc1nc(C(F)(F)F)c(-c2csc(Nc3cc(C(=O)O)cc(C(=O)O)c3)n2)s1` here?
The MAC was over 64 µg/mL.

System: not listed separately
Assay: Cytotoxicity against human HeLa cells assessed as reduction in cell viability by MTT assay
Type: toxicity, cell-based
Conditions: not given
In short: as §2

Which CC50 does the source give for `O=C(O)c1cc(Nc2nc(-c3sc(NC(=O)c4ccccc4)nc3C(F)(F)F)cs2)cc(C(=O)O)c1` here?
Its CC50 is over 50 µM.

For `CC(C)(C)C(=O)Nc1nc(C(F)(F)F)c(-c2csc(Nc3cc(C(=O)O)cc(C(=O)O)c3)n2)s1`, which CC50 is on record?
The CC50 was over 50 µM.

System: Streptococcus pyogenes
Assay: Antibacterial activity against Streptococcus pyogenes ATCC 12344 assessed as reduction in microbial growth measured after 18 hrs by CLSI based broth microdilution method
Type: functional
Conditions: not given
In short: as §1

For `O=C(O)c1cc(Nc2nc(-c3sc(NC(=O)c4ccccc4)nc3C(F)(F)F)cs2)cc(C(=O)O)c1`, which MIC is on record?
The MIC was over 32 µg/mL.

Which MIC does the source give for `CC(C)(C)C(=O)Nc1nc(C(F)(F)F)c(-c2csc(Nc3cc(C(=O)O)cc(C(=O)O)c3)n2)s1` here?
Its MIC is over 32 µg/mL.

System: Acinetobacter baumannii
Assay: Synergistic antibacterial activity against Acinetobacter baumannii ATCC 17978 incubated for 18 to 24 hrs in presence of colistin by broth microdilution method
Type: functional
Conditions: time 18-24 hrs

Which MAC does the source give for `O=C(O)c1cc(Nc2nc(-c3sc(NC(=O)c4ccccc4)nc3C(F)(F)F)cs2)cc(C(=O)O)c1` here?
Its MAC is over 64 µg/mL.

For `CC(C)(C)C(=O)Nc1nc(C(F)(F)F)c(-c2csc(Nc3cc(C(=O)O)cc(C(=O)O)c3)n2)s1`, which MAC is on record?
Its MAC is over 64 µg/mL.

System: rhinovirus A16
Assay: not given
Conditions: hela

Which IC50 does the source give for `O=C(O)c1cc(Nc2nc(-c3sc(NC(=O)c4ccccc4)nc3C(F)(F)F)cs2)cc(C(=O)O)c1` here?
Its IC50 is “Not Active”.

With `CC(C)(C)C(=O)Nc1nc(C(F)(F)F)c(-c2csc(Nc3cc(C(=O)O)cc(C(=O)O)c3)n2)s1` as the molecule, how does the IC50 read?
The IC50 was “Not Active”.

System: Staphylococcus aureus
Assay: Antibacterial activity against Staphylococcus aureus ATCC 25923 assessed as reduction in microbial growth measured after 18 hrs by CLSI based broth microdilution method
Type: functional
Conditions: not given
In short: as §1

For `O=C(O)c1cc(Nc2nc(-c3sc(NC(=O)c4ccccc4)nc3C(F)(F)F)cs2)cc(C(=O)O)c1`, which MIC is on record?
Its MIC is over 32 µg/mL.

Which MIC does the source give for `CC(C)(C)C(=O)Nc1nc(C(F)(F)F)c(-c2csc(Nc3cc(C(=O)O)cc(C(=O)O)c3)n2)s1` here?
The MIC was over 32 µg/mL.

System: Pseudomonas aeruginosa
Assay: Synergistic antibacterial activity against Pseudomonas aeruginosa ATCC 27853 incubated for 18 to 24 hrs in presence of colistin by broth microdilution method
Type: functional
Conditions: time 18-24 hrs

Which MAC does the source give for `O=C(O)c1cc(Nc2nc(-c3sc(NC(=O)c4ccccc4)nc3C(F)(F)F)cs2)cc(C(=O)O)c1` here?
The MAC was over 64 µg/mL.

With `CC(C)(C)C(=O)Nc1nc(C(F)(F)F)c(-c2csc(Nc3cc(C(=O)O)cc(C(=O)O)c3)n2)s1` as the molecule, how does the MAC read?
Its MAC is over 64 µg/mL.

System: enterovirus D68
Assay: not given
Conditions: hela

For `O=C(O)c1cc(Nc2nc(-c3sc(NC(=O)c4ccccc4)nc3C(F)(F)F)cs2)cc(C(=O)O)c1`, which IC50 is on record?
The IC50 was “Not Active”.
